Here are results for 6 compounds from ChEMBL document CHEMBL1148129, “Reversal of multidrug resistance by tropane alkaloids from the stems of Erythroxylum rotundifolium” (2002).

Molecules are shown by their SMILES. Values after ≈ are worked out from the molar mass of the structure shown. Active and inactive are the calls of the source. The calls are words filed in the database; no cut-off is given here. A value given as a limit tells only on which side of the number the result lay.

Assay [1] in a line: Cytotoxicity against human KBV1 cells in absence of vinblastine. In kind it is functional. As to conditions: KB-V1, read-out: ED50 (the source's name). The gist of the method:
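Multidrug-resistant oral epidermoid carcinoma KB-V1 cells were incubated with test compound alone, with no vinblastine added. Cytotoxicity is reported as ED50 in µg/mL.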

Assay [2] has as its system Col2. Kind of assay: Cytotoxicity against human Col2 cells. In kind it is functional. As to conditions: read-out: ED50 (the source's name).
The nature of assay [3]: Cytotoxicity against human BC1 cells. As to conditions: read-out: ED50 (the source's name). In kind it is functional.
Assay [4] deals with ASK. Kind of assay: Cytotoxicity against human ASK cells at 20 ug/mL. In kind it is functional, cell-based.
Assay [5] in a line: Cytotoxicity against human KBV1 cells in presence of vinblastine. As to conditions: KB-V1, read-out: ED50 (the source's name). In kind it is functional. The gist of the method:
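Multidrug-resistant oral epidermoid carcinoma KB-V1 cells were incubated with test compound in the presence of vinblastine at 1.0 µg/mL. Cytotoxicity is reported as ED50 in µg/mL.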

Assay [6] deals with Lu1. Kind of assay: Cytotoxicity against human Lu1 cells. In kind it is functional. As to conditions: read-out: ED50 (the source's name).
In assay [7] the test system is LNCaP. Kind of assay: Cytotoxicity against human LNCAP cells. In kind it is functional. As to conditions: read-out: ED50 (the source's name).
The test system of assay [8] is KB. Kind of assay: Cytotoxicity against human KB cells. In kind it is functional. As to conditions: read-out: ED50 (the source's name). In short, it runs like this: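 Parental (drug-sensitive) KB oral epidermoid carcinoma cells were exposed to test compound without vinblastine. Cytotoxicity is reported as ED50 in µg/mL.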

Turning to `COc1cc(/C=C/C(=O)O[C@@H]2C[C@@H]3[C@@H](OC(=O)c4ccccc4)[C@@H](OC(C)=O)[C@H](C2)N3C)cc(OC)c1OC`, the EC50 in assay [1] was 13.2 µg/mL (≈ 24.5 µM); in assay [2], over 20 µg/mL; in assay [3] it was 14.6 µg/mL (≈ 27.1 µM); in assay [5] it was 1.1 µg/mL; in assay [6], over 20 µg/mL; in assay [7] it was 14.9 µg/mL (≈ 27.6 µM). Moreover, in assay [8], the EC50 came out at 14.8 µg/mL (≈ 27.4 µM). In addition, the result in assay [4] was inactive.
With `COc1cc(/C=C\C(=O)O[C@H]2C[C@H]3C[C@H](OC(=O)c4ccccc4)[C@@H](C2)N3C)cc(OC)c1OC`, the EC50 was 3.5 µg/mL (≈ 7.27 µM) in assay [1]; over 20 µg/mL in assay [3]; 0.3 µg/mL in assay [5]; over 20 µg/mL in assay [6]; over 20 µg/mL in assay [8].
In the case of `CN1C2C[C@H](O)CC1[C@@H](OC(=O)c1ccccc1)C2` (some centres not stated), the EC50 in assay [1], in assay [3], in assay [5], in assay [6] and in assay [8] was over 20 µg/mL in each case.
With `COc1cc(/C=C/C(=O)O[C@@H]2C[C@@H]3[C@@H](OC(=O)c4ccccc4)[C@@H](O)[C@H](C2)N3C)cc(OC)c1OC`, the EC50 was 2.6 µg/mL (≈ 5.23 µM) in assay [1]; over 20 µg/mL in assay [2]; over 20 µg/mL in assay [3]; 0.3 µg/mL in assay [5]; over 20 µg/mL in assay [6]; 6.7 µg/mL (≈ 13.5 µM) in assay [7]. Also, in assay [8], the EC50 was over 20 µg/mL. For the same compound, the result in assay [4] was inactive.
As for `COc1cc(/C=C/C(=O)O[C@@H]2C[C@@H]3[C@@H](OC(=O)c4cc(OC)c(OC)c(OC)c4)[C@@H](O)[C@H](C2)N3C)cc(OC)c1OC`, the EC50 in assay [1] worked out at 20 µg/mL (≈ 34 µM); in assay [2], 10.4 µg/mL (≈ 17.7 µM); in assay [3], 6.1 µg/mL (≈ 10.4 µM); in assay [5], 6.6 µg/mL; in assay [6], 14.6 µg/mL (≈ 24.8 µM); in assay [7] it was 15 µg/mL (≈ 25.5 µM). For the same compound, the EC50 in assay [8] worked out at 12.6 µg/mL (≈ 21.4 µM). In addition, the outcome in assay [4] was inactive.
Regarding `COc1cc(/C=C/C(=O)O[C@H]2C[C@H]3C[C@H](OC(=O)c4ccccc4)[C@@H](C2)N3C)cc(OC)c1OC`, the EC50 in assay [1] was 3.6 µg/mL (≈ 7.48 µM); in assay [2], 5.1 µg/mL (≈ 10.6 µM); in assay [3], 15.3 µg/mL (≈ 31.8 µM); in assay [5], 0.2 µg/mL; in assay [6], over 20 µg/mL; in assay [7], 10 µg/mL (≈ 20.8 µM). The EC50 in assay [8] was determined as 10.3 µg/mL (≈ 21.4 µM). In assay [4], the result was inactive.
